Fibroblast inh – blocks proliferation of human lung fibroblasts; LL 47 human lung fibroblast viability, ATP luminescence; stronger effect = lower value; viability, % at 10 µM; 1.1% of 85,000 active;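 active = viability at or below 50% in the single dose screen; inactive = viability above 50%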;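 also: compound exposure lasted 72 h before the ATP readout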
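Test system: LL 47 human lung fibroblasts; Quantity: 1,150 cells/well; Buffer or medium: IMEM plus 15% FBS; Dosing: tenfold compound dosing solution, DMSO at 0.1%; Timing: overnight cell rest, 72 h compound treatment at 37 °C; Detection: ATP-based CellTiter-Glo luminescent readout; Read-out basis: viability percentage against median untreated-cell control; Controls: cell-only wells, no compound.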
HCT116 PTEN-null – suppresses growth of cells with PTEN deletion; HCT116 PTEN-null viability, CellTiter-Glo, 60 h; stronger effect = lower value; viability, % at 10 µM; 1.2% of 140,000 active;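 active = viability at or below a set limit, 4 SD under the median of all tested compounds, cut at about 3.7% in these data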;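 also: PTEN knockout HCT116 line with beta catenin targeted HCT116 as companion control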
HUVEC inhibit – inhibitors of human endothelial cell proliferation. HUVEC proliferation, CellTiter-Glo luminescence, 72 h; stronger effect = lower value. viability, % at 10 µM (by protocol). 1.1% of 86,000 active. AID 648;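 active = viability at or below 30%; inactive = viability above 30%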
H69AR growth 86K – blocks growth of human H69AR lung tumor cells | viability, % at 10 µM | 6% of 85,000 active | H69AR lung tumor viability, ATP luminescence, 72 h; stronger effect = lower value | AID 598;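 active = viability at or below 40%; inactive = viability above 40%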;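 also: multidrug resistant small cell line overexpressing MRP-1 efflux transporter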
bCat KO growth – beta-catenin-lacking colon tumor cell growth suppression | HCT116 beta-catenin knockout viability, CellTiter-Glo, 60 h; stronger effect = lower value | viability, % at 10 µM | 1.5% of 140,000 active | AID 818;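 active = viability at or under a set limit, the compound median less 4 SD, cut at about 6% in these data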
Of the large screens only hits and unclear results are named; the others gave an inactive call. Only a selection was taken, and hits are over-represented in it overall.

CCCCCCC(=O)N(O)C1CC(=O)N(c2ccc(Br)cc2)C1=O (stereo not given)	H69AR growth 86K 33
COc1ccc(-c2cc(C(=O)OCC(=O)Nc3cc(C)on3)c3ccccc3n2)cc1OC	none (no result: Fibroblast inh, HUVEC inhibit, H69AR growth 86K)
COc1ccccc1S(=O)(=O)Cc1ccc(C(=O)N2CCN(c3ccccc3)CC2)o1	none
Cc1cc(C(=O)N2CCc3ccccc32)n(-c2ccccc2)n1	H69AR growth 86K 22
COc1ccc(CCN2C(=O)CN(Cc3ccccc3)CC2=O)cc1OC	HCT116 PTEN-null 0.1 (no result: Fibroblast inh, HUVEC inhibit, H69AR growth 86K)
O=C(Oc1ccccc1)c1c(Cl)cccc1P(=O)(O)O	none
O=C(CSc1nc(-c2ccccc2)c(-c2ccccc2)[nH]1)NCCN1C(=O)CSC1=O	H69AR growth 86K 21.4
Fc1cccc(Nc2ncnc3c2cnn3-c2ccccc2)c1	H69AR growth 86K 14 (no result: HCT116 PTEN-null, bCat KO growth)
Nc1c(C(=O)NCC2CCCO2)c2nc3ccccc3nc2n1-c1ccccc1 (stereo not given)	H69AR growth 86K 21
CCN(c1cccc(C)c1)S(=O)(=O)c1ccc2c(c1)CCN2C(C)=O	H69AR growth 86K 29
Cc1c(C(=O)N2CCCCC2)nnn1-c1nonc1N	none
CC(=O)NC1=C(NC2CCS(=O)(=O)C2)C(=O)c2ccccc2C1=O (stereo not given)	none (no result: Fibroblast inh, HUVEC inhibit, H69AR growth 86K)
CCSc1nnc(NC(=O)NC(C)(C(F)(F)F)C(F)(F)F)s1	none (no result: Fibroblast inh, HUVEC inhibit, H69AR growth 86K)
CCCC(=O)Nc1ccccc1NC(=O)CN(C)S(=O)(=O)c1ccccc1	none
COc1cc2c(N3CCOCC3)cc(O)c(CC(=O)Nc3ccccc3)c2cc1OC	Fibroblast inh 48
CC(C)C(C)NC(=O)CSc1nc2scc(-c3ccco3)c2c(=O)n1-c1ccccc1 (stereo not given)	none
CCCCCC(=O)N/N=C(\C)c1ccccn1	bCat KO growth 4.3 (no result: Fibroblast inh, HUVEC inhibit, H69AR growth 86K)
Cc1ccc(-c2csc(/C(C#N)=C/Nc3ccccc3SC(F)(F)F)n2)c(C)c1	none (no result: Fibroblast inh, HUVEC inhibit, H69AR growth 86K)
O=Cc1c(Sc2ccccn2)nc2ccccn2c1=O	H69AR growth 86K 22
CCN1CCN(c2ccc(NC(=O)CCc3c(C)nc4c(-c5ccccc5)c(C)nn4c3C)cc2)CC1	HCT116 PTEN-null 1.9, bCat KO growth 0.9 (no result: Fibroblast inh, HUVEC inhibit, H69AR growth 86K)
COc1cc(/C=N/NC(=O)c2cncc(Br)c2)ccc1OC(=O)c1ccc2c(c1)OCO2	none (no result: Fibroblast inh, HUVEC inhibit, H69AR growth 86K)
CC1=C(C(=O)OCc2ccc3c(c2)OCO3)C(c2ccccc2OCc2ccccc2)NC(=O)N1 (stereo not given)	none
O=C(Nc1ccc2oc(-c3ccc(Cl)c(Cl)c3)nc2c1)c1ncn[nH]1	HCT116 PTEN-null 0.9, bCat KO growth 1.0 (no result: Fibroblast inh, HUVEC inhibit, H69AR growth 86K)
CC(C)(C)c1ccc(C2(C)NC(=O)N(CC(=O)c3ccc[nH]3)C2=O)cc1 (stereo not given)	H69AR growth 86K 27
Cc1ccc(S(=O)(=O)c2c(C)nn(C(C)(C)C)c2OC(=O)c2cccs2)cc1	HUVEC inhibit 12
COc1ccc(C2CC(=O)Nc3ccccc3S2(=O)=O)cc1OC (stereo not given)	none
CCOC(=O)C1=C(CS(=O)(=O)c2ccc(F)c(C)c2)NC(=O)NC1c1ccc(O)c(O)c1 (stereo not given)	none (no result: Fibroblast inh, HUVEC inhibit, H69AR growth 86K)
Cc1cc(S(=O)(=O)N2CCN(Cc3ccc4c(c3)OCO4)CC2)cc(C)c1N1CCCC1=O	HUVEC inhibit 20
CCOC(=O)N1CCN(C(=O)c2ccc(N(Cc3ccccc3)S(C)(=O)=O)cc2)CC1	none
CCN1C/C(=C/c2cccc([N+](=O)[O-])c2)C(=O)/C(=C/c2cccc([N+](=O)[O-])c2)C1	HCT116 PTEN-null 1.6, bCat KO growth 1.7 (no result: Fibroblast inh, HUVEC inhibit, H69AR growth 86K)
CCOC(=O)c1c(C)oc2c1c(C(c1ccncc1)N1CCOCC1)c(O)c1ccccc12 (stereo not given)	H69AR growth 86K 0.9
COC(=O)C1=C(C)NC(=O)/C1=C\c1cc(C)n(-c2c(C)cccc2C)c1C	HUVEC inhibit 27
CCCN1C(=O)/C(=N\OCC(=O)NC23CC4CC(CC(C4)C2)C3)c2ccccc21	none (no result: Fibroblast inh, HUVEC inhibit, H69AR growth 86K)
C#CCn1c(=NC(=O)c2cccs2)sc2cccc(OCC)c21	H69AR growth 86K 22.6
COC(=O)Sc1nc(N2CCOCC2)c2c(c1C#N)CC(C)(C)OC2	none
COCC(C)NC(=O)CCS(=O)(=O)c1nc(-c2ccc(OC)cc2)cc(C(F)(F)F)n1 (stereo not given)	none (no result: Fibroblast inh, HUVEC inhibit, H69AR growth 86K)
CCn1c(SCC(=O)Nc2nc(-c3ccc(C)cc3)cs2)nnc1-c1ccccc1O	H69AR growth 86K 29
Cc1ccc(-c2cc(C(F)F)nc(N3CCC(C)CC3)n2)cc1	none (no result: Fibroblast inh, HUVEC inhibit, H69AR growth 86K)
Cc1cc(C)n(-c2nc3sc4c(c3c(=O)[nH]2)CCCC4)n1	HCT116 PTEN-null 2.6, H69AR growth 86K 28, bCat KO growth 4.7
O=C(O)CCCCCN1C(=O)/C(=C\c2ccncc2)SC1=S	none (no result: Fibroblast inh, HUVEC inhibit, H69AR growth 86K)
O=C1CSC(=S)N1Cc1cccnc1	Fibroblast inh 36.5, HCT116 PTEN-null 3.2, H69AR growth 86K 1.2, bCat KO growth 3.9
CCOC(=O)N1CCN(C(=O)CCSc2ccccc2)CC1	none
Oc1cccc(-c2nc3c4c(ncn3n2)-c2ccccc2CC42CCCC2)c1	HCT116 PTEN-null 2.4 (no result: Fibroblast inh, HUVEC inhibit, H69AR growth 86K)
COC(=O)c1sc2ccccc2c1NC(=O)c1ccc(S(=O)(=O)N2CC(C)CC(C)C2)cc1 (stereo not given)	none (no result: Fibroblast inh, HUVEC inhibit, H69AR growth 86K)
CCOc1ccc2oc(-c3ccccc3)c(C(=O)N3CCN(CCO)CC3)c2c1	none
Cc1cnc(C(=O)Nc2cccc3cccnc23)cn1	Fibroblast inh 43, HUVEC inhibit 5.1, H69AR growth 86K 3.6
CCOC(=O)c1ccc(N/C=C\C(=O)c2cccc(OC)c2)cc1	none (no result: Fibroblast inh, HUVEC inhibit, H69AR growth 86K)
CCOC(=O)N1CCC2(CC1)C(C#N)=C(N)OC1=C2C(=O)CC(C)C1 (stereo not given)	none
N#CCc1nc2c3c4c(sc3ncn2n1)CCCC4	HUVEC inhibit 16.3
O=C(Nc1ccc2nc(-c3ccc(Br)o3)[nH]c2c1)c1cccs1	H69AR growth 86K 38
O=c1cc(Nc2ccc3c(c2)OCCO3)[nH]c(=O)n1Cc1ccc(F)cc1	none
NC(=O)c1c(NC(=O)CSc2nnc(Cc3ccccc3)n2Cc2ccco2)sc2c1CCC2	H69AR growth 86K 5.6
Cc1cc(C)c2nc(NNC(=O)c3ccc(S(=O)(=O)N4CCCC(C)C4)cc3)sc2c1 (stereo not given)	bCat KO growth 4.0 (no result: Fibroblast inh, HUVEC inhibit, H69AR growth 86K)
C=CCNC(=O)c1c(N)n(-c2ccc3c(c2)OCO3)c2nc3ccccc3nc12	Fibroblast inh 31, H69AR growth 86K 13
C/C(=N\NC(=O)c1ccc(Cl)c(S(=O)(=O)Nc2ccccc2Cl)c1)c1ccncc1	none (no result: Fibroblast inh, HUVEC inhibit, H69AR growth 86K)
Cc1ccc(-c2nnc(N3CCN(C(=O)c4ccco4)CC3)c3ccccc23)cc1	none
Cc1ccc(Nc2cc(C)nn2-c2nc(C)cc(C)n2)cc1	H69AR growth 86K 14
CCOC(=O)c1cnn(-c2nc(C)nc3sc4c(c23)CCC4)c1N	none (no result: HCT116 PTEN-null, bCat KO growth)
CCc1nc(SCC(=O)NCc2ccco2)c2c3c(sc2n1)CCCC3	none
CCOC(=O)/C(=C\c1ccc([N+](=O)[O-])o1)NC(=O)c1ccccc1	none
Cc1ccc2nc(NNC(=O)c3ccc(S(=O)(=O)N4CCc5ccccc5C4)cc3)sc2c1	bCat KO growth 3.8 (no result: Fibroblast inh, HUVEC inhibit, H69AR growth 86K)
